Reference: paper PMC4152746 (Cell Research, 2014)
Where a SMILES comes first, the peptide text is derived from it. Where no end group is shown, it is not given here. [ ]: non-standard residue; d: D form. The star is where a group is joined. pY = N[C@@H](Cc1ccc(OP(=O)(O)O)cc1)C(=O)O; Cbz = O=C(OCc1ccccc1)*

How the values were obtained:
[1] = system: HER2 level in HepG2 cells; test: EGF-induced HER2 degradation with proteasome inhibitor; assay type: cell-based; details: 100 ng/ml EGF
Summary of the method: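 HepG2 cells are transfected with control vector or PTPN18, preincubated with MG-132, then exposed to EGF for a time course. HER2 is detected by western blot with a specific antibody and quantified.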

PTPN18 [2] = biological target: T1, PTPN18 (Homo sapiens, UniProt Q99952); test: pNPP phosphatase assay; assay type: biochemical; details: PTPN18 versus PTP1B, DMG buffer, 37 °C
T1 sequence (Q99952 6-300): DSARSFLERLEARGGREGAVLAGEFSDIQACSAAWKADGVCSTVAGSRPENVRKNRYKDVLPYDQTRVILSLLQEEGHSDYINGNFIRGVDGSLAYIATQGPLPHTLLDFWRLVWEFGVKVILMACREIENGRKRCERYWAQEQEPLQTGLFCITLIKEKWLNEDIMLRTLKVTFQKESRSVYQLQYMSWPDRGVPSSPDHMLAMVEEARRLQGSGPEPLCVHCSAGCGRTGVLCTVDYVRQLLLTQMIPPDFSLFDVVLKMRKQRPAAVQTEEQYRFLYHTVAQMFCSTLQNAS

PTPN18 [3] = biological target: T1, PTPN18; test: PTPN18-catalyzed hydrolysis of pY-containing peptides; assay type: biochemical; details: for Kcat/Km of PTPN18: calculated; for Kcat/Km of PTPN18 / Kcat for PTPN18 catalysis: range over the three peptides, pH 6.5, 37 °C, 10 nM PTPN18
Summary of the method: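 Peptide dephosphorylation by the phosphatase, read by two methods: tyrosine fluorescence gain (excitation 280 nm, emission 305 nm) and an end-point inorganic phosphate assay at 620 nm. Conditions were 37 °C in 50 mM 3,3-dimethylglutarate pH 6.5, 1 mM DTT, 1 mM EDTA, ionic strength 0.15 M. Reactions started with enzyme at 10 nM final. Kinetics came from nonlinear least-squares regression.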

[4] = system: PTPN18 mutants V65A, V65I, P272M; test: Catalytic activity of PTPN18 pY+1 pocket mutants towards HER2 phospho-peptides; assay type: biochemical, human; details: mutations V65A, V65I and P272M versus wild type
Summary of the method: (§1)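 Recombinant PTPN18 (wild type or mutant) hydrolysing pY-containing peptides at 37 °C in 50 mM 3,3-dimethylglutarate, pH 6.5, 1 mM DTT, 1 mM EDTA, ionic strength 0.15 M. Reactions are started by adding enzyme to 10 nM final. Read-out is tyrosine fluorescence (ex 280/em 305 nm) or inorganic-phosphate end-point at 620 nm. Kinetics are fitted by nonlinear least-squares regression.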

[5] = system: PTPN18 mutants R198A, R198E; test: Catalytic activity of PTPN18 R198 mutants towards HER2 phospho-peptides; assay type: biochemical, human; details: R198 changed to Ala or Glu versus wild type
Summary of the method: as §1

PTPN18 V65I = biological target: T2, PTPN18 V65I (UniProt Q99952 1-460, V65I); test: cell-based or functional assay
T2 sequence (looked up): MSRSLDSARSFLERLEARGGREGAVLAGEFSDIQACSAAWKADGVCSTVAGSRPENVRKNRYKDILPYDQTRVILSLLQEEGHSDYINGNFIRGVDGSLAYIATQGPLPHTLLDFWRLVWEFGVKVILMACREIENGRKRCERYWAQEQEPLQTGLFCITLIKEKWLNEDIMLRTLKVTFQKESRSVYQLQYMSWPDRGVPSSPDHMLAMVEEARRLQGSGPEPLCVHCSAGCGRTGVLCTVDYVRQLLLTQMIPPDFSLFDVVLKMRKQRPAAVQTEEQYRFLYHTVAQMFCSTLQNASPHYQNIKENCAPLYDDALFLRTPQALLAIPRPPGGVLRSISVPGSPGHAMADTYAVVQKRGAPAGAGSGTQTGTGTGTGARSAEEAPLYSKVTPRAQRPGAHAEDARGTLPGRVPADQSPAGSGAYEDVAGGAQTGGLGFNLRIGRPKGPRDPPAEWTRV

PTPN18 P272M = biological target: T3, PTPN18 P272M (UniProt Q99952 1-460, P272M); test: cell-based or functional assay
T3 sequence (looked up): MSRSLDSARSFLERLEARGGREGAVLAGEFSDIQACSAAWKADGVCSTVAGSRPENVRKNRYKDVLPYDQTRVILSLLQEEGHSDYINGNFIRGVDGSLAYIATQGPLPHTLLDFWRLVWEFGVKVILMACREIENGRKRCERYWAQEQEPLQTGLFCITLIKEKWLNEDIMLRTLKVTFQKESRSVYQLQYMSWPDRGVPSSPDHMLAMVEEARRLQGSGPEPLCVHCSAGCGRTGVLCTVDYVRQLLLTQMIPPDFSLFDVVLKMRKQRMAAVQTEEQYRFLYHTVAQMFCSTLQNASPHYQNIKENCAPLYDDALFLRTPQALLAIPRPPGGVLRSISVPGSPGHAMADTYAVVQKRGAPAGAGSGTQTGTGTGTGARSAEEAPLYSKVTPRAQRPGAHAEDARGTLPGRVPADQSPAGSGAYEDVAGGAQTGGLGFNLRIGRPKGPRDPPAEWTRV

PTPN18 V65A = biological target: T4, PTPN18 V65A (UniProt Q99952 1-460, V65A); test: cell-based or functional assay
T4 sequence (looked up): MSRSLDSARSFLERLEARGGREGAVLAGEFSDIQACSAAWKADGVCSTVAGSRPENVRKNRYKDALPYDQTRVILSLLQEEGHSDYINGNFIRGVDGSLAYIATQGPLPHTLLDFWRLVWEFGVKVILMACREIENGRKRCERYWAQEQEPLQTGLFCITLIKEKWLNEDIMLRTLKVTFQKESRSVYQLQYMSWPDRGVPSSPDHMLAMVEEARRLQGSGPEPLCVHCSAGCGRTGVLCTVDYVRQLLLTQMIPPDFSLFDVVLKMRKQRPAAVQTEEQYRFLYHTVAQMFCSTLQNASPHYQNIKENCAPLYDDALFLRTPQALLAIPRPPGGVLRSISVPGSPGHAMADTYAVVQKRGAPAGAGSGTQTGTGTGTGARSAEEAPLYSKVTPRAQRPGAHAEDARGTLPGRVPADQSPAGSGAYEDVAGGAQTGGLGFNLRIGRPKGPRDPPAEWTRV

CC(C)C[C@@H](C=O)NC(=O)[C@H](CC(C)C)NC(=O)[C@H](CC(C)C)NC(=O)OCc1ccccc1 [MG132] (Cbz-Leu-Leu-Leu-aldehyde)
Effect on PTPN18-overexpression-promoted HER2 degradation ([1]; HepG2 cells transfected with PTPN18, 5 μM MG-132 for 16 h): almost abolished
Endogenous HER2 expression level ([1]; HepG2 cells, 5 μM MG-132 preincubated for 16 h): significantly increased

O=[N+]([O-])c1ccc(OP(=O)(O)O)cc1 [pNPP, para-nitrophenyl phosphate]
Kcat/Km of PTPN18 lower than that of PTP1B (PTPN18 [2]): 2000 fold

Ac-ENPE pY^1196 LTPQ-NH2 [HER2 pY^1196]
Kcat/Km of PTPN18 relative to its Kcat/Km towards HER2 pY^1248 (PTPN18 [3]): approximately half
Kcat/Km of PTPN18 (PTPN18 [3]): 400000 to 800000 M⁻¹ s⁻¹
Kcat for PTPN18 catalysis (PTPN18 [3]): 4 to 11.2 s⁻¹
Decrease of PTPN18 activity towards the peptide by mutation [4]: > 2 fold

Ac-ENPEpY^1248 LGLD-NH2 [HER2 pY^1248]
Decrease of PTPN18 activity towards the peptide by mutation [5]: 2-3 fold
Kcat/Km of PTPN18 (PTPN18 [3]): 400000 to 800000 M⁻¹ s⁻¹
Kcat for PTPN18 catalysis (PTPN18 [3]): 4 to 11.2 s⁻¹
Decrease of PTPN18 activity towards the peptide by mutation [4]: > 2 fold

HER2 pY^1221pY^1222: HER2 doubly phosphorylated Y1221/Y1222 site phospho-peptide (FDNL[pY][pY]WDQD)
PTPN18 activity towards the peptide (in words) (PTPN18 [3]): very weak activity

PLQRpY^1112 SEDP [HER2 pY^1112]
Decrease of PTPN18 activity towards the peptide by mutation [5]: 2-3 fold
Kcat/Km of PTPN18 (PTPN18 [3]): 400000 to 800000 M⁻¹ s⁻¹
Kcat for PTPN18 catalysis (PTPN18 [3]): 4 to 11.2 s⁻¹

B1: HER2 pY1248 phospho-peptide (Ac-ENPEpY1248LGLD-NH2) (peptide)
peptide: Ac-ENPE[pY]LGLD-NH2
SMILES: CC(=O)N[C@@H](CCC(=O)O)C(=O)N[C@@H](CC(N)=O)C(=O)N1CCC[C@H]1C(=O)N[C@@H](CCC(=O)O)C(=O)N[C@@H](Cc1ccc(OP(=O)(O)O)cc1)C(=O)N[C@@H](CC(C)C)C(=O)NCC(=O)N[C@@H](CC(C)C)C(=O)N[C@@H](CC(=O)O)C(N)=O
decrease of PTPN18 activity towards the peptide (Figure 6B) (PTPN18 V65I): > 2 fold
decrease of PTPN18 activity towards the peptide (Figure 6B) (PTPN18 P272M): > 2 fold
decrease of PTPN18 activity towards the peptide (Figure 6B) (PTPN18 V65A): > 2 fold

B2: HER2 pY1196 phospho-peptide (Ac-ENPEpY1196LTPQ-NH2) (peptide)
peptide: Ac-ENPE[pY]LTPQ-NH2
SMILES: CC(=O)N[C@@H](CCC(=O)O)C(=O)N[C@@H](CC(N)=O)C(=O)N1CCC[C@H]1C(=O)N[C@@H](CCC(=O)O)C(=O)N[C@@H](Cc1ccc(OP(=O)(O)O)cc1)C(=O)N[C@@H](CC(C)C)C(=O)N[C@H](C(=O)N1CCC[C@H]1C(=O)N[C@@H](CCC(N)=O)C(N)=O)[C@@H](C)O
decrease of PTPN18 activity towards the peptide (Figure 6B) (PTPN18 V65I): > 2 fold
decrease of PTPN18 activity towards the peptide (Figure 6B) (PTPN18 P272M): > 2 fold
decrease of PTPN18 activity towards the peptide (Figure 6B) (PTPN18 V65A): > 2 fold
